This passage reports MIC results from ChEMBL document CHEMBL4665627 (Eur J Med Chem, 2019).

What all share (type): functional
In assay [1] the test system is Pseudomonas aeruginosa. Put plainly: Antibacterial activity against Pseudomonas aeruginosa assessed as inhibition of bacterial growth after 24 hrs by CLSI protocol based two fold serial dilution method. In outline:
(§1)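 Two-fold serial broth dilution in 96-well plates following CLSI; MIC (mM) taken as the lowest concentration giving complete growth inhibition; MIC values from three independent experiments.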

In the next assay the test system is Candida parapsilosis. The experiment in a line: Antifungal activity against Candida parapsilosis ATCC 22019 assessed as inhibition of fungal growth after 24 hrs by CLSI protocol based two fold serial dilution method. The note with it: Lodderomyces parapsilosis. In outline: as §1
Another assay deals with Aspergillus fumigatus. Put plainly: Antifungal activity against Aspergillus fumigatus assessed as inhibition of fungal growth after 24 hrs by CLSI protocol based two fold serial dilution method. An outline of the steps:
as §1

The next assay deals with Candida tropicalis. The experiment in a line: Antifungal activity against Candida tropicalis assessed as inhibition of fungal growth after 24 hrs by CLSI protocol based two fold serial dilution method. An outline of the steps: as §1
The subject of assay [2] is Candida albicans. The experiment in a line: Antifungal activity against Candida albicans ATCC 90023 assessed as inhibition of fungal growth after 24 hrs by CLSI protocol based two fold serial dilution method. In outline: as §1
Assay [3] has as its system Candida albicans. The experiment in a line: Antifungal activity against Candida albicans assessed as inhibition of fungal growth after 24 hrs by CLSI protocol based two fold serial dilution method. An outline of the steps: as §1
For a further assay, the system named is Acinetobacter baumannii. Put plainly: Antibacterial activity against Acinetobacter baumannii assessed as inhibition of bacterial growth after 24 hrs by CLSI protocol based two fold serial dilution method. In outline:
as §1

For assay [4], the system named is Pseudomonas aeruginosa. The experiment in a line: Antibacterial activity against Pseudomonas aeruginosa ATCC 27853 assessed as inhibition of bacterial growth after 24 hrs by CLSI protocol based two fold serial dilution method. An outline of the steps: as §1
Assay [5] relates to Escherichia coli. Put plainly: Antibacterial activity against Escherichia coli ATCC 25922 assessed as inhibition of bacterial growth after 24 hrs by CLSI protocol based two fold serial dilution method. An outline of the steps:
as §1

In assay [6] the test system is Escherichia coli. The experiment in a line: Antibacterial activity against Escherichia coli assessed as inhibition of bacterial growth after 24 hrs by CLSI protocol based two fold serial dilution method. An outline of the steps: as §1
The subject of a further assay is Klebsiella pneumoniae. The experiment in a line: Antibacterial activity against Klebsiella pneumoniae assessed as inhibition of bacterial growth after 24 hrs by CLSI protocol based two fold serial dilution method. An outline of the steps: as §1
For assay [7], the system named is Staphylococcus aureus. Put plainly: Antibacterial activity against Staphylococcus aureus ATCC 29213 assessed as inhibition of bacterial growth after 24 hrs by CLSI protocol based two fold serial dilution method.
Assay [8] deals with Staphylococcus aureus. Put plainly: Antibacterial activity against Staphylococcus aureus ATCC 25923 assessed as inhibition of bacterial growth after 24 hrs by CLSI protocol based two fold serial dilution method. In outline: as §1
The subject of assay [9] is Staphylococcus aureus. The experiment in a line: Antibacterial activity against Staphylococcus aureus assessed as inhibition of bacterial growth after 24 hrs by CLSI protocol based two fold serial dilution method. In outline: as §1
A further assay relates to Enterococcus faecalis. The experiment in a line: Antibacterial activity against Enterococcus faecalis assessed as inhibition of bacterial growth after 24 hrs by CLSI protocol based two fold serial dilution method. In outline: as §1
In assay [10] the test system is Staphylococcus aureus. The experiment in a line: Antibacterial activity against methicillin-resistant Staphylococcus aureus N315 assessed as inhibition of bacterial growth after 24 hrs by CLSI protocol based two fold serial dilution method.

Values after ≈ are worked out from the molar mass of the structure shown.

As for `CCn1cc(-c2csc(N)n2)c(=O)c2cc(F)c(N3CCN(Cc4ccc(Cl)cc4Cl)CC3)cc21`, the MIC (in general, the lowest concentration that inhibits growth of the organism) was found to be 241 µM (≈ 128 µg/mL) with Pseudomonas aeruginosa [1]; 15 µM (≈ 7.99 µg/mL) with Candida parapsilosis; 482 µM (≈ 257 µg/mL) in the assay with Aspergillus fumigatus; 482 µM (≈ 257 µg/mL) with Candida tropicalis; 482 µM (≈ 257 µg/mL) with Candida albicans [2]; 482 µM (≈ 257 µg/mL) in the assay with Candida albicans [3]. Also, the MIC came to 482 µM (≈ 257 µg/mL) with Acinetobacter baumannii; 121 µM (≈ 64.4 µg/mL) with Pseudomonas aeruginosa [4]; 482 µM (≈ 257 µg/mL) in the assay with Escherichia coli [5]; 241 µM (≈ 128 µg/mL) in the assay on Escherichia coli [6]; 241 µM (≈ 128 µg/mL) with Klebsiella pneumoniae; 241 µM (≈ 128 µg/mL) with Staphylococcus aureus [7]. For the same molecule, the minimal inhibitory concentration (MIC) in the assay with Staphylococcus aureus [8] came out at 60 µM (≈ 31.9 µg/mL); with Staphylococcus aureus [9], 482 µM (≈ 257 µg/mL); in the assay on Enterococcus faecalis, 121 µM (≈ 64.4 µg/mL); in the assay with Staphylococcus aureus [10], 15 µM (≈ 7.99 µg/mL).
In the case of `CCCN1CCN(c2cc3c(cc2F)c(=O)c(-c2csc(N)n2)cn3CC)CC1`, the minimum inhibitory concentration (MIC) in the assay on Pseudomonas aeruginosa [1] was 617 µM (≈ 256 µg/mL); in the assay on Candida parapsilosis it was 308 µM (≈ 128 µg/mL); with Aspergillus fumigatus, 154 µM (≈ 64 µg/mL); in the assay with Candida tropicalis it was 308 µM (≈ 128 µg/mL); in the assay with Candida albicans [2], 308 µM (≈ 128 µg/mL); in the assay on Candida albicans [3], 308 µM (≈ 128 µg/mL). For the same molecule, the minimal inhibitory concentration (MIC) in the assay with Acinetobacter baumannii was 154 µM (≈ 64 µg/mL); in the assay with Pseudomonas aeruginosa [4], 154 µM (≈ 64 µg/mL); in the assay on Escherichia coli [5], 308 µM (≈ 128 µg/mL); in the assay on Escherichia coli [6] it was 308 µM (≈ 128 µg/mL); with Klebsiella pneumoniae, 154 µM (≈ 64 µg/mL); with Staphylococcus aureus [7], 617 µM (≈ 256 µg/mL). Also, the MIC in the assay on Staphylococcus aureus [8] was 154 µM (≈ 64 µg/mL); in the assay with Staphylococcus aureus [9], 308 µM (≈ 128 µg/mL); with Enterococcus faecalis, 154 µM (≈ 64 µg/mL); with Staphylococcus aureus [10] it was 308 µM (≈ 128 µg/mL).
Regarding `C#CCN1CCN(c2cc3c(cc2F)c(=O)c(-c2csc(N)n2)cn3CC)CC1`, the MIC was 19 µM (≈ 7.82 µg/mL) with Pseudomonas aeruginosa [1]; 10 µM (≈ 4.12 µg/mL) with Candida parapsilosis; 19 µM (≈ 7.82 µg/mL) with Aspergillus fumigatus; 39 µM (≈ 16 µg/mL) in the assay on Candida tropicalis; 19 µM (≈ 7.82 µg/mL) in the assay with Candida albicans [2]; 19 µM (≈ 7.82 µg/mL) in the assay on Candida albicans [3]. The minimal inhibitory concentration (MIC) was 19 µM (≈ 7.82 µg/mL) with Acinetobacter baumannii; 5 µM (≈ 2.06 µg/mL) in the assay with Pseudomonas aeruginosa [4]; 19 µM (≈ 7.82 µg/mL) in the assay on Escherichia coli [5]; 156 µM (≈ 64.2 µg/mL) in the assay with Escherichia coli [6]; 10 µM (≈ 4.12 µg/mL) in the assay with Klebsiella pneumoniae; 5 µM (≈ 2.06 µg/mL) in the assay on Staphylococcus aureus [7]. Also, the MIC in the assay on Staphylococcus aureus [8] worked out at 39 µM (≈ 16 µg/mL); in the assay with Staphylococcus aureus [9], 19 µM (≈ 7.82 µg/mL); in the assay on Enterococcus faecalis, 19 µM (≈ 7.82 µg/mL); in the assay with Staphylococcus aureus [10], 20 µM (≈ 8.23 µg/mL).
For the molecule `CCn1cc(-c2csc(N)n2)c(=O)c2cc(F)c(N3CCN(CC(=O)N(C(C)C)C(C)C)CC3)cc21`, the MIC in the assay with Pseudomonas aeruginosa [1] stood at 249 µM (≈ 128 µg/mL); in the assay with Candida parapsilosis, 996 µM (≈ 513 µg/mL); with Aspergillus fumigatus it was 498 µM (≈ 256 µg/mL); in the assay on Candida tropicalis it was 498 µM (≈ 256 µg/mL); in the assay on Candida albicans [2] it was 498 µM (≈ 256 µg/mL); with Candida albicans [3], 996 µM (≈ 513 µg/mL). Besides, the MIC worked out at 249 µM (≈ 128 µg/mL) in the assay with Acinetobacter baumannii; 249 µM (≈ 128 µg/mL) with Pseudomonas aeruginosa [4]; 498 µM (≈ 256 µg/mL) in the assay on Escherichia coli [5]; 498 µM (≈ 256 µg/mL) with Escherichia coli [6]; 498 µM (≈ 256 µg/mL) with Klebsiella pneumoniae; 249 µM (≈ 128 µg/mL) with Staphylococcus aureus [7]. For the same molecule, the MIC in the assay with Staphylococcus aureus [8] amounted to 249 µM (≈ 128 µg/mL); with Staphylococcus aureus [9] it was 62 µM (≈ 31.9 µg/mL); with Enterococcus faecalis it was 249 µM (≈ 128 µg/mL); in the assay on Staphylococcus aureus [10], 124 µM (≈ 63.8 µg/mL).
Consider `CCn1cc(-c2csc(N)n2)c(=O)c2cc(F)c(N3CCN(CC(=O)N(CCO)CCO)CC3)cc21`, for which the MIC with Pseudomonas aeruginosa [1] was found to be 62 µM (≈ 32.2 µg/mL); in the assay with Candida parapsilosis, 31 µM (≈ 16.1 µg/mL); with Aspergillus fumigatus, 15 µM (≈ 7.78 µg/mL); with Candida tropicalis, 62 µM (≈ 32.2 µg/mL); in the assay with Candida albicans [2], 8 µM (≈ 4.15 µg/mL); with Candida albicans [3], 62 µM (≈ 32.2 µg/mL). In addition, the MIC in the assay with Acinetobacter baumannii came out at 62 µM (≈ 32.2 µg/mL); in the assay on Pseudomonas aeruginosa [4] it was 62 µM (≈ 32.2 µg/mL); in the assay with Escherichia coli [5], 15 µM (≈ 7.78 µg/mL); in the assay on Escherichia coli [6] it was 62 µM (≈ 32.2 µg/mL); in the assay with Klebsiella pneumoniae, 62 µM (≈ 32.2 µg/mL); in the assay with Staphylococcus aureus [7], 62 µM (≈ 32.2 µg/mL). Moreover, the MIC was 8 µM (≈ 4.15 µg/mL) in the assay on Staphylococcus aureus [8], 124 µM (≈ 64.3 µg/mL) in the assay on Staphylococcus aureus [9], 15 µM (≈ 7.78 µg/mL) in the assay on Enterococcus faecalis and 62 µM (≈ 32.2 µg/mL) in the assay on Staphylococcus aureus [10].
As to `CCn1cc(-c2csc(N)n2)c(=O)c2cc(F)c(N3CCN(CC(C)=O)CC3)cc21`, the MIC in the assay on Pseudomonas aeruginosa [1] was determined as 597 µM (≈ 256 µg/mL); in the assay on Candida parapsilosis, 298 µM (≈ 128 µg/mL); in the assay with Aspergillus fumigatus, 597 µM (≈ 256 µg/mL); in the assay on Candida tropicalis, 298 µM (≈ 128 µg/mL); with Candida albicans [2], 37 µM (≈ 15.9 µg/mL); in the assay with Candida albicans [3] it was 597 µM (≈ 256 µg/mL). The MIC in the assay on Acinetobacter baumannii was determined as 298 µM (≈ 128 µg/mL); with Pseudomonas aeruginosa [4] it was 149 µM (≈ 64 µg/mL); in the assay with Escherichia coli [5], 298 µM (≈ 128 µg/mL); with Escherichia coli [6], 597 µM (≈ 256 µg/mL); in the assay with Klebsiella pneumoniae it was 37 µM (≈ 15.9 µg/mL); in the assay on Staphylococcus aureus [7], 298 µM (≈ 128 µg/mL). Moreover, the MIC came out at 19 µM (≈ 8.16 µg/mL) in the assay with Staphylococcus aureus [8], 37 µM (≈ 15.9 µg/mL) with Staphylococcus aureus [9], 149 µM (≈ 64 µg/mL) with Enterococcus faecalis and 298 µM (≈ 128 µg/mL) in the assay on Staphylococcus aureus [10].
